Reference: paper PMC4227816 (Journal of the American Chemical Society, 2014)
Where a name gives a salt, the structure may show the parent alone.

Test system: HIV-1RF challenged T-lymphoblastic CEM-SS cells
Assay: XTT anti-HIV-1 cytopathicity assay in CEM-SS cells
Assay type: cell-based
How it was run: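 CEM-SS cells grown in phenol red-free RPMI 1640 with 5% FBS, 2 mM L-glutamine and 50 μg/mL gentamicin. Washed log-phase cells seeded at 5 × 10^3 per well with serial dilutions of compound in DMSO. HIV-1RF diluted to give 80–90% cell kill at 6 days, with parallel uninfected wells for toxicity. Incubated 6 days at 37 °C, viability read by XTT, in triplicate.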

SMILES: CC(=O)c1ccc2c(c1)N(CCCN(C)C)c1ccccc1S2 [Acepromazine maleate]
- protective effect against HIV-1-induced cytopathicity (in words): not protective
